Measured values of several laboratories.
Compare with care: the assays were run in different laboratories.
PIK3CB: Phosphatidylinositol 4,5-bisphosphate 3-kinase catalytic subunit beta isoform (PIK3CB, Homo sapiens, UniProt P42338)

C=CC(=O)N1CCC[C@@H](n2nc(-c3ccc(Oc4ccccc4)cc3)c3c(N)ncnc32)C1 — inhibition (PIK3CB; enzyme activity; inhibitor; 1 µM): 2%
CC(C)S(=O)(=O)c1ccc2nccc(Nc3ccc4sc(C5CCCC5)nc4c3)c2c1 — activity vs control (Phosphatidylinositol 4,5-bisphosphate 3-kinase catalytic subunit beta isoform, with p85 (PIK3CB, Homo sapiens, UniProt P42338); enzyme activity; inhibitor; 1 µM): 97%
Cc1ccc(NC(=O)c2ccnc(C(F)(F)F)c2)cc1-c1cc(OCCO)nc(N2CCOCC2)c1 — remaining binding (PIK3CB; binding; 1 µM): 100%
CC#CC(=O)N1CCC[C@H]1c1nc(-c2ccc(C(=O)Nc3ccccn3)cc2)c2c(N)nccn12 — inhibition (PIK3CB; enzyme activity; inhibitor; 1 µM): 0%
CN1CCN(C(=O)c2ccc(NC(=O)Nc3ccc(N(C)c4ccnc(Nc5ccc(CS(C)(=O)=O)cc5)n4)cc3)cc2)CC1 — remaining binding (PIK3CB; binding; 1 µM): 100%
C1=C/COCc2cc(ccc2OCCN2CCCC2)Nc2nccc(n2)-c2cccc(c2)COC/1 — remaining binding (PIK3CB; binding; 0.1 µM): 98%
CCCCC(=O)Nc1ccc(-c2ccc3ncn(CCC)c(=O)c3c2)cn1 — remaining binding (PIK3CB; binding; competition with immobilised ligand; 0.5 µM): 100%
Cc1nc(NC(=O)N2CCC[C@H]2C(N)=O)sc1-c1ccnc(C(C)(C)C(F)(F)F)c1 — inhibition (PIK3CB; enzyme activity; inhibitor; ADP detection; 10 µM): 82.9%
